How the values were obtained:
[1] = Plasma concentrations of BMS-986224 in the RHR studies; assay type: in vivo, rat; details: for steady-state plasma concentration: SC 10-day infusion
Procedure, shortened: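 Renal hypertensive rat model in male Sprague-Dawley rats. Dosing was either a 10-day SC infusion by osmotic minipump or oral BID dosing at 0.1 and 1 mg/kg. The SC low dose targeted a steady-state level of ≈100 nmol/L, and the high dose targeted ≈10-fold more. The oral doses targeted ≈200 nmol/L at peak or trough. Peak, trough and steady-state plasma levels were measured, and AUC(0–24) was derived.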

human APJ [2] = molecular target: T1, human APJ (Homo sapiens, UniProt P35414); assay: cAMP inhibition assay, HEK293 ZF cells; assay type: cell-based
T1 sequence (P35414 1-380): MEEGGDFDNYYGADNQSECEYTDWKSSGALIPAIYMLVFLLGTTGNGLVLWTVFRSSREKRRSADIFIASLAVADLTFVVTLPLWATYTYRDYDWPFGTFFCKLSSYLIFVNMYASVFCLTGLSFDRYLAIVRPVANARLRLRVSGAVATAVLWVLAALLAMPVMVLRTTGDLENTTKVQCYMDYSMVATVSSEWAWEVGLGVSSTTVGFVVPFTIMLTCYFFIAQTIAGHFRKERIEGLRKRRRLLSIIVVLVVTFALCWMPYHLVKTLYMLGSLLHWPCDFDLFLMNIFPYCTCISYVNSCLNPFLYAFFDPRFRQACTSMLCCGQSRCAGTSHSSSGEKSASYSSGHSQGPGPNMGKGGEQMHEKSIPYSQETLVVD

[3] = system: instrumented anesthetized rats; assay: Acute hemodynamics, 15-min IV infusion of BMS-986224; assay type: in vivo, rat; details: for CO percentage change from baseline / SV percentage change from baseline: 15 min
Procedure, shortened: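 Male Sprague-Dawley rats (≥250 g), anesthetized and surgically instrumented, received a 15-min IV infusion of test compound at 1, 10 or 100 μg/kg per min, then a 15-min washout. Vehicle-infused rats served as comparison. SV, CO, dP/dtmax, HR and mean arterial pressure were expressed as percentage change from baseline. Plasma exposure was sampled at each dose.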

[4] = Plasma exposure during and after IV infusion, anesthetized cannulated rats; assay type: in vivo, rat
other GPCRs = assay: GPCR selectivity assays, cardiovascular receptor safety panel; assay type: binding, human; details: tested up to 30 µmol/L
human APJ [5] = molecular target: T1, human APJ; assay: BRET-based biosensor assays; assay type: cell-based
[6] = system: RHR (renal hypertensive rat) model; assay: RHR model, oral QD study; assay type: in vivo; details: both doses (0.06 and 0.2 mg/kg)
[7] = system: RHR (renal hypertensive rat) model; assay: RHR model, subcutaneous infusion via osmotic minipump; assay type: in vivo; details: SC infusion
Procedure, shortened: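 Renal hypertensive rats (male Sprague-Dawley) received test compound for 10 days by subcutaneous osmotic minipump. The low dose targeted a steady-state plasma level of ≈100 nmol/L; the high dose targeted ≈10-fold more. SV, CO and diastolic parameters were assessed by echocardiography, with cardiac fibrosis and heart weight also scored. One-way ANOVA with Tukey or Dunnett tests was used.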

[8] = system: RHR (renal hypertensive rat) model; assay: RHR model, oral BID study; assay type: in vivo
[9] = system: instrumented anesthetized rats; assay: Acute hemodynamics, dobutamine single dose 15-min IV infusion; assay type: in vivo, rat; details: 1 μg/kg/min IV, N=8
Procedure, shortened: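 Male Sprague-Dawley rats (≥250 g), anesthetized and surgically instrumented; test agents given as a 15-min IV infusion followed by a 15-min washout. Cardiac output and heart rate were expressed as percentage change from baseline during and after infusion. Paired Student t test was used for significance.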

[10] = 40 mg/kg/day SC infusion, BID study

CCOCc1nc(O)c(-c2nnc(Cc3ccc(Cl)cn3)o2)c(O)c1-c1c(OC)cccc1OC [BMS-986224]
steady-state plasma concentration ([1]; HD): 2686 nmol/L | steady-state plasma concentration ([1]; low dose): 102 nmol/L | area under the plasma drug concentration−time curve (0–24) ([1]; oral 0.1 mg/kg BID): 3.42 µM·h | peak plasma concentration ([1]; oral 0.1 mg/kg BID): 205 ± 11 nmol/L | trough plasma concentration ([1]; oral 0.1 mg/kg BID): 25 ± 4 nmol/L | area under the plasma drug concentration−time curve (0–24) ([1]; oral 1 mg/kg BID): 34.3 µM·h | peak plasma concentration ([1]; oral 1 mg/kg BID): 2095 ± 161 nmol/L | trough plasma concentration ([1]; oral 1 mg/kg BID): 302 ± 29 nmol/L | EC50 (human APJ [2]): 0.02 ± 0.02 nM | CO percentage change from baseline ([3]; 1 μg/kg/min IV): 8.2% | SV percentage change from baseline ([3]; 1 μg/kg/min IV): 6.0% | decrease in mean arterial pressure from baseline ([3]; 10 μg/kg per minute, P<0.001 versus vehicle): 1.9% | CO percentage change from baseline ([3]; 10 μg/kg/min IV): 15.4% | SV percentage change from baseline ([3]; 10 μg/kg/min IV): 12.6% | CO percentage change from baseline ([3]; 100 μg/kg/min IV): 15.9% | SV percentage change from baseline ([3]; 100 μg/kg/min IV): 12.3% | maximum increase in CO ([3]; 15-min IV infusion): ≈ 15% | maximum effective dose ([3]; based on the increases in CO): 10 μg/kg per minute | minimum effective dose ([3]; based on the increases in CO): 1 μg/kg per minute | Plasma exposure ([4]; 1 μg/kg per minute IV): 95 ± 5 nmol/L | free plasma concentration at the minimum effective dose ([4]; adjusted for protein binding, 1 μg/kg per minute): 2 nM | binding/activity at other GPCRs (other GPCRs): did not bind other GPCRs | signaling bias relative to (Pyr1) apelin-13 (human APJ [5]): lack of bias | relative activity vs (Pyr1) apelin-13, ΔLog (RA) (human APJ [5]; ratio of Ymax and EC50, each signaling readout): > 0 | SV and CO [6]: increased | other measured parameters (diastolic parameters, cardiac fibrosis, heart weight) [7]: without affecting | SV and CO ([7]; high dose 3 mg/kg/day, 3 mg/kg/day): not noted | LV mass or EF vs vehicle ([8]; oral BID, trough): no significant differences

CC(CCc1ccc(O)cc1)NCCc1ccc(O)c(O)c1 (centres unmarked) [Dobutamine]
Cardiac output % change from baseline [9]: 11.2%

CCOC(=O)[C@H](CCc1ccccc1)N[C@@H](C)C(=O)N1CCC[C@H]1C(=O)O [Enalapril]
LV end-diastolic volume vs vehicle [8, 10]: increased | LV mass, heart weight, and EF vs vehicle [8, 10]: reduced | SV, CO, and HR vs vehicle [8, 10]: without significant effect
